Test results: ChEMBL document CHEMBL3232767, “Synthesis of the antiproliferative agent hippuristanol and its analogues from hydrocortisone via Hg(II)-catalyzed spiroketalization: structure-activity relationship” (J Med Chem, 2014)
The source made the active and inactive calls. No cut-off for these calls is given here.

Species on record: Oryctolagus cuniculus
Test: Inhibition of translation in rabbit reticulocyte lysates using SP6 RNA polymerase at 10 uM by FF/HCV/Ren reporter gene assay
Format: functional
In short: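 Bicistronic mRNA (cap-dependent FF, HCV IRES-driven Ren as internal standard) translated in vitro at 4 ng/μL in rabbit reticulocyte lysate; compounds at 10 μM final vs 0.5% DMSO vehicle; anisomycin as control. FF and Ren luciferase read by luminometer, normalized to vehicle set at 1; duplicates averaged, error of the mean given.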

| Structure (SMILES) | inhibition |
| --- | --- |
| C[C@H]1C[C@]2(O[C@H]3C[C@H]4[C@@H]5CC[C@H]6C[C@H](O)CC[C@]6(C)[C@H]5[C@@H](O)C[C@]4(C)[C@H]3[C@H]2O)OC1(C)C | inactive |
| CC[C@@]1(O)[C@H]2[C@H](C[C@H]3[C@@H]4CC[C@H]5C[C@H](O)CC[C@]5(C)[C@H]4[C@@H](O)C[C@@]32C)O[C@@]12C[C@H](C)C(C)(C)O2 | inactive |
| C[C@H]1C[C@@]2(O[C@H]3C[C@H]4[C@@H]5CC[C@H]6C[C@H](O)CC[C@]6(C)[C@H]5[C@@H](O)C[C@]4(C)[C@H]3[C@@]2(C)O)OC1(C)C | Active |
| COc1ccc(C[C@H]2NC[C@H](O)[C@H]2OC(C)=O)cc1 | Active |
| CC[C@@]1(O)[C@H]2[C@H](C[C@H]3[C@@H]4CC[C@H]5C[C@H](O)CC[C@]5(C)[C@H]4[C@@H](O)C[C@@]32C)O[C@]12C[C@H](C)C(C)(C)O2 | inactive |
| C[C@H]1C[C@@]2(O[C@H]3C[C@H]4[C@@H]5CC[C@H]6C[C@@H](O)CC[C@]6(C)[C@H]5[C@@H](O)C[C@]4(C)[C@H]3[C@@]2(C)O)OC1(C)C | inactive |
| C[C@H]1C[C@@]2(O[C@H]3C[C@H]4[C@@H]5CC[C@H]6C[C@H](O)CC[C@]6(C)[C@H]5[C@@H](O)C[C@]4(C)[C@H]3[C@H]2O)OC1(C)C | inactive |
| C[C@H]1C[C@]2(O[C@H]3C[C@H]4[C@@H]5CC[C@H]6C[C@H](O)CC[C@]6(C)[C@H]5[C@@H](O)C[C@]4(C)[C@H]3[C@]2(O)CO)OC1(C)C | inactive |
| C[C@H]1C[C@]2(O[C@H]3C[C@H]4[C@@H]5CC[C@H]6C[C@H](O)CC[C@]6(C)[C@H]5[C@@H](O)C[C@]4(C)[C@H]3[C@@]2(C)O)OC1(C)C | Active |
| C[C@H]1C[C@@]2(O[C@H]3C[C@H]4[C@@H]5CC[C@H]6C[C@H](N)CC[C@]6(C)[C@H]5[C@@H](O)C[C@]4(C)[C@H]3[C@@]2(C)O)OC1(C)C | inactive |
| C[C@H]1C[C@]2(O[C@H]3C[C@H]4[C@@H]5CC[C@H]6C[C@H](O)CC[C@]6(C)[C@H]5[C@@H](O)C[C@]4(C)[C@H]3C2=O)OC1(C)C | inactive |
